≈ marks a conversion by molar mass, not a printed value. One block for each compound: values may come before it. Calls of active or inactive are those of the source. No cut-off for these calls is given here.
Tests used:
[1] = target: Mitogen-activated protein kinase 14 (Homo sapiens, UniProt Q16539)
[2] = system: PBMC; test: Inhibition of LPS-induced TNFalpha biosynthesis in human PBMC; assay type: functional, cell-based
In short: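 PBMCs isolated from human whole blood by Ficoll–Hypaque density gradient centrifugation, resuspended at 5 · 10⁶/mL in RPMI with 10% fetal bovine serum. Cells preincubated with compound (0.2% DMSO) 5 min at RT, then LPS added (200 ng/mL stock), 6 h at 37 °C. Medium TNFα measured by ELISA; IC₅₀ from linear regression. Duplicate typical.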

[3] = system: Serum; test: Drug level in LPS challenged mouse serum at 5 mg/kg, po; assay type: ADME, organism-based; set-up: dose 5 mg/kg, route oral; details: in vivo, read-out: Drug uptake
In short: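 Serum drug concentration in mice measured in the LPS challenge study after 5 mg/kg oral dosing, 4 h or 24 h pre-dosing interval.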

[4] = target: Tyrosine-protein kinase Lck (Homo sapiens, UniProt P06239); test: Inhibition of Lck
Chain of Tyrosine-protein kinase Lck (P06239 whole entry): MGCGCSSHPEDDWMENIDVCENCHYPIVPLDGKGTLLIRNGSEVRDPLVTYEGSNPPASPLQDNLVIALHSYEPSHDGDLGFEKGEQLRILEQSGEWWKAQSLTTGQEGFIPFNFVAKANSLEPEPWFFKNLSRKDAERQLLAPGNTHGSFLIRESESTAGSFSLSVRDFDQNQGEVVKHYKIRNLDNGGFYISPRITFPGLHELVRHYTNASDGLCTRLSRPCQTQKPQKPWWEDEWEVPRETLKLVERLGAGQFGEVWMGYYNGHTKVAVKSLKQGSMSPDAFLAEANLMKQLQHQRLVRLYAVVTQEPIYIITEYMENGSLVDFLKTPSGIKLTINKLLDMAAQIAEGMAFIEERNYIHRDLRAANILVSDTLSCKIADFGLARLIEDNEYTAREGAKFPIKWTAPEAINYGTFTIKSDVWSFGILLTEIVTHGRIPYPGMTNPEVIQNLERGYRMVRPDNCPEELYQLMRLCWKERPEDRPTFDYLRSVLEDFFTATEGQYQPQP

[5] = system: Mus musculus; test: Inhibition of LPS-induced TNFalpha production in mouse at 5 mg/kg, po administered 24 hrs before LPS challenge relative to control; assay type: functional, organism-based; set-up: dose 5 mg/kg
In short: (§1)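 Mice given 5 mg/kg orally, then LPS challenge after a 4 h or 24 h pre-dosing interval. Circulating TNFα reduction reported as percent versus vehicle, mean ± SD, n = 8 animals; Student's t-test.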

[6] = system: Mus musculus; test: Inhibition of LPS-induced TNFalpha production in mouse at 5 mg/kg, po administered 4 hrs before LPS challenge relative to control; assay type: functional
In short: as §1

[7] = system: Rattus norvegicus; test: Inhibition of disease progression in rat adjuvant-induced arthritis model assessed as paw swelling at 1 mg/kg, po qd; assay type: functional, organism-based; set-up: dose 1 mg/kg
In short: (§2)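 Rat adjuvant-induced arthritis, compound given orally once daily; disease progression read as paw swelling over study days 10–21 versus vehicle; Student's t-test.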

[8] = system: Liver; test: Metabolic stability in mouse liver microsomes; assay type: ADME, Microsome
[9] = AUC (0 to 24hrs) in rat at 10 mg/kg, po; assay type: ADME, organism-based; set-up: time < 24 hr, dose 10 mg/kg, route oral; details: plasma
[10] = target: T1, Cytochrome P450 1A2 (Homo sapiens, UniProt P05177); test: Inhibition of CYP1A2; assay type: ADME
T1 sequence (P05177 whole entry): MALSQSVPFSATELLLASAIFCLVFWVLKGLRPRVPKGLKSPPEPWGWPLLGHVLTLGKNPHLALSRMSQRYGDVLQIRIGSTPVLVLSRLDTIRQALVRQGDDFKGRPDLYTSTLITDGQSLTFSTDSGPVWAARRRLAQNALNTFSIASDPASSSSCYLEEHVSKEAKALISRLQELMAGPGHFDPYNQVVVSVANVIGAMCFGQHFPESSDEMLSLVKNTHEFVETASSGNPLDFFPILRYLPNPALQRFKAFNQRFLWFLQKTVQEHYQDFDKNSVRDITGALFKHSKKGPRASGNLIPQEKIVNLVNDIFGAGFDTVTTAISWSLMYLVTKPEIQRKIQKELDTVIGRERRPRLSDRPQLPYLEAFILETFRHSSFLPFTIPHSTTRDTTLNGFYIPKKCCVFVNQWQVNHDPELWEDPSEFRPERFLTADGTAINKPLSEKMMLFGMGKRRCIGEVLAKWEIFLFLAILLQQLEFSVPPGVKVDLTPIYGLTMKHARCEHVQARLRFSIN

[11] = system: Blood; test: Inhibition of LPS-induced IL1-beta production in human whole blood; assay type: functional, tissue-based
[12] = system: PBMC; test: Inhibition of LPS-induced IL1-beta production in human PBMC; assay type: functional, cell-based
[13] = species on record: Rattus norvegicus; test: Inhibition of LPS-induced TNFalpha production in Lewis rat by ELISA; assay type: functional
In short: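 Rats dosed orally; two hours later LPS (10 µg, E. coli […]) in 1 mL PBS given IP. Dose–response used to derive oral ED₅₀.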

[14] = Volume of distribution at steady state in rat at 1 mg/kg, iv; assay type: ADME, organism-based; set-up: dose 1 mg/kg, route intravenous; details: in vivo, read-out: Vdss
In short: (§3)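 Rat pharmacokinetics: iv dose 1 mg/kg and po dose 10 mg/kg, vehicle PEG300, n = 3 animals.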

[15] = Oral bioavailability in rat at 10 mg/kg; assay type: ADME, organism-based; details: in vivo
In short: as §3

[16] = system: Mus musculus; test: Inhibition of LPS-induced TNFalpha production in mouse at 5 mg/kg, po administered 24 hrs before LPS challenge relative to control
[17] = Aqueous solubility at pH 6.5; assay type: physicochemical; details: buffer
[18] = Half life in rat at 1 mg/kg, iv; assay type: ADME, organism-based; set-up: dose 1 mg/kg, route intravenous; details: in vivo
In short: as §3

[19] = Protein binding in human; assay type: ADME, organism-based; details: in vivo, read-out: PB (converted)
[20] = Cmax in rat at 10 mg/kg, po; assay type: ADME, organism-based; set-up: dose 10 mg/kg, route oral; details: in vivo
In short: as §3

[21] = system: Blood; test: Inhibition of LPS-induced TNFalpha production in human whole blood; assay type: functional, tissue-based
[22] = target: Cytochrome P450 2C9 (Homo sapiens, UniProt P11712); test: Inhibition of CYP2C9; assay type: ADME
Chain of Cytochrome P450 2C9 (P11712 whole entry): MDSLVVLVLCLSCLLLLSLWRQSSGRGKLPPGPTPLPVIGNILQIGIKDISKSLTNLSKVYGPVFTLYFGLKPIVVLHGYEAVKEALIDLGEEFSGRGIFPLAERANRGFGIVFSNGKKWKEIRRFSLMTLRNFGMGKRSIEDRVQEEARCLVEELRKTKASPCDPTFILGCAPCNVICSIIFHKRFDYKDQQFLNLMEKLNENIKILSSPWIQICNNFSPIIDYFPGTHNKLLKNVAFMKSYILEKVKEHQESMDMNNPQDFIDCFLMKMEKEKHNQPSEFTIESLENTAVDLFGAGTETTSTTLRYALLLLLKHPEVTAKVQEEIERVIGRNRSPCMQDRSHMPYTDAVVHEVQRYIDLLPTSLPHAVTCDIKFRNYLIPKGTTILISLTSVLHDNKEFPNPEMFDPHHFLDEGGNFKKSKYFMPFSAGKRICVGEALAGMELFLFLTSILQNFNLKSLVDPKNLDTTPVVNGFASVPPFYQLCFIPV

[23] = target: Cytochrome P450 3A4 (Homo sapiens, UniProt P08684); test: Inhibition of CYP3A4; assay type: ADME
Chain of Cytochrome P450 3A4 (P08684 whole entry): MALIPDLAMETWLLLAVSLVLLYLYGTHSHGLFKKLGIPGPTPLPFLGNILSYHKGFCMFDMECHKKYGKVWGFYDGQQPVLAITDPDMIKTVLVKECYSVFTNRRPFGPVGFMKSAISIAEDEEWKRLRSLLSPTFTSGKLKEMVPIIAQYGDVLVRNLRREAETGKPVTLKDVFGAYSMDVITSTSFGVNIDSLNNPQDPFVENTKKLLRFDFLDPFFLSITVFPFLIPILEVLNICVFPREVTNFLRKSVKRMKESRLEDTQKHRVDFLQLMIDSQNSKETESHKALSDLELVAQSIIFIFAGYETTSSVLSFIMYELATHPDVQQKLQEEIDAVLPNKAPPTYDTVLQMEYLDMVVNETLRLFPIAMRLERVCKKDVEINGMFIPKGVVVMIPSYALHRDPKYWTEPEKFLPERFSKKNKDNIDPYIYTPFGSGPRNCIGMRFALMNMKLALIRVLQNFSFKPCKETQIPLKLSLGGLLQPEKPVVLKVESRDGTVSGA

[24] = Drug level in rat serum at 3 mg/kg after 18 hrs; assay type: ADME, organism-based; set-up: dose 3 mg/kg; details: read-out: Drug uptake
In short: (§4)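 Terminal serum concentrations in adjuvant-arthritis rats taken 18 h after the final once-daily oral dose.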

[25] = Drug level in rat serum at 1 mg/kg after 18 hrs; assay type: ADME, organism-based; set-up: dose 1 mg/kg; details: read-out: Drug uptake
In short: as §4

[26] = system: Rattus norvegicus; test: Inhibition of disease progression in rat adjuvant-induced arthritis model assessed as paw swelling at 0.3 mg/kg, po qd; assay type: functional
In short: as §2

[27] = Drug level in rat at 10 mg/kg, po after 24 hrs; assay type: ADME, organism-based; set-up: dose 10 mg/kg, route oral; details: in vivo, read-out: Drug uptake
In short: as §3

[28] = system: Rattus norvegicus; test: Inhibition of disease progression in rat adjuvant-induced arthritis model assessed as paw swelling at 3 mg/kg, po qd; assay type: functional, organism-based; set-up: dose 3 mg/kg
In short: as §2

[29] = system: Liver microsomes; test: Metabolic stability in human liver microsomes; assay type: ADME, Microsome
[30] = target: Cytochrome P450 2D6 (Homo sapiens, UniProt P10635); test: Inhibition of CYP2D6; assay type: ADME
Chain of Cytochrome P450 2D6 (P10635 whole entry): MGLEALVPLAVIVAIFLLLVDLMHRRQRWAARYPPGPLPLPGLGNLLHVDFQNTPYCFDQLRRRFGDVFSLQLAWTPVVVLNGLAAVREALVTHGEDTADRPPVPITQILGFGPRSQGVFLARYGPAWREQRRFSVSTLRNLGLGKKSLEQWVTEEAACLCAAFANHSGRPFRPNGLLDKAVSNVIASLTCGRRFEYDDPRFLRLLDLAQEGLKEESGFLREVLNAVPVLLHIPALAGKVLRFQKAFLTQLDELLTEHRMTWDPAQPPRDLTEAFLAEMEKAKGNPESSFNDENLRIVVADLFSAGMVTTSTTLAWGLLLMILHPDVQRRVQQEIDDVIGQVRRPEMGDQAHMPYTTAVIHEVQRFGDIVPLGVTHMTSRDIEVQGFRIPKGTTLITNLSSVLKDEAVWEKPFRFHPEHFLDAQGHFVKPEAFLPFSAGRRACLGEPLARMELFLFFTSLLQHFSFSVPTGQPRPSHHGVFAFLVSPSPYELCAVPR

[31] = system: Liver microsomes; test: Metabolic stability in rat liver microsomes; assay type: ADME, Microsome
[32] = Permeability across human Caco-2 cells; assay type: ADME, cell-based; details: read-out: permeability
[33] = Clearance in rat at 1 mg/kg, iv; assay type: ADME, organism-based; set-up: dose 1 mg/kg, route intravenous; details: in vivo
In short: as §3

[34] = target: hERG (KCNH2) (Homo sapiens, UniProt Q12809); test: Inhibition of human ERG at 30 uM by patch clamp assay
Chain of hERG (KCNH2) (Q12809 whole entry): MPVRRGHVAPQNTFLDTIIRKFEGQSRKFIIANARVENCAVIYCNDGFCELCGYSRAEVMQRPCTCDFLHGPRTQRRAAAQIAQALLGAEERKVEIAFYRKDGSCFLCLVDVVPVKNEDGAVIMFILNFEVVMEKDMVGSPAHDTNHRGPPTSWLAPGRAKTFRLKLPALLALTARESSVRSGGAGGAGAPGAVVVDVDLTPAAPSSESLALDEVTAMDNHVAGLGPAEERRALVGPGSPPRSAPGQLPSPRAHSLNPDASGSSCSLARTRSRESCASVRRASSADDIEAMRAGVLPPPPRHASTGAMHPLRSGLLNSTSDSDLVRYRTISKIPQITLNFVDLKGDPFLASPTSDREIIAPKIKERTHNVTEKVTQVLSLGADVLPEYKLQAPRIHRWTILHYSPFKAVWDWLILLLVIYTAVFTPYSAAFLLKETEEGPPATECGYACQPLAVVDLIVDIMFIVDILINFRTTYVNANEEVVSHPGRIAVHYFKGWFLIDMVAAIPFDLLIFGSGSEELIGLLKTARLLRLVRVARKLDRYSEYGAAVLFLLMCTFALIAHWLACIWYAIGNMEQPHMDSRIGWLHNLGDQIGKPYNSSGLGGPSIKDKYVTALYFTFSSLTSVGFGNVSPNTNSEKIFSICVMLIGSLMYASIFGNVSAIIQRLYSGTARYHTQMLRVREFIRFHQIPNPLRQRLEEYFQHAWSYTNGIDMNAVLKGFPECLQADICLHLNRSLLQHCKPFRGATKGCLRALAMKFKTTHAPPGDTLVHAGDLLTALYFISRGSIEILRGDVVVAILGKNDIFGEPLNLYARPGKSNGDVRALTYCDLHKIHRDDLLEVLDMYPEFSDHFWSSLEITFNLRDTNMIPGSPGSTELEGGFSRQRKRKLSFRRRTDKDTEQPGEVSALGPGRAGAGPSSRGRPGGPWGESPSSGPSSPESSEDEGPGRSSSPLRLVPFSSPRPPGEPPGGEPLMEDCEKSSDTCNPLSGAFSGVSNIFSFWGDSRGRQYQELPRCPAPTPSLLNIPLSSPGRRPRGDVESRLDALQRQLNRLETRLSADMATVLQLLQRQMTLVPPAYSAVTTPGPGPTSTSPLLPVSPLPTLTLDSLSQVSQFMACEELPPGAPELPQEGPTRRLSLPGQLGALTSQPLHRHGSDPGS

[35] = target: Cytochrome P450 2C19 (Homo sapiens, UniProt P33261); test: Inhibition of CYP2C19; assay type: ADME
Chain of Cytochrome P450 2C19 (P33261 whole entry): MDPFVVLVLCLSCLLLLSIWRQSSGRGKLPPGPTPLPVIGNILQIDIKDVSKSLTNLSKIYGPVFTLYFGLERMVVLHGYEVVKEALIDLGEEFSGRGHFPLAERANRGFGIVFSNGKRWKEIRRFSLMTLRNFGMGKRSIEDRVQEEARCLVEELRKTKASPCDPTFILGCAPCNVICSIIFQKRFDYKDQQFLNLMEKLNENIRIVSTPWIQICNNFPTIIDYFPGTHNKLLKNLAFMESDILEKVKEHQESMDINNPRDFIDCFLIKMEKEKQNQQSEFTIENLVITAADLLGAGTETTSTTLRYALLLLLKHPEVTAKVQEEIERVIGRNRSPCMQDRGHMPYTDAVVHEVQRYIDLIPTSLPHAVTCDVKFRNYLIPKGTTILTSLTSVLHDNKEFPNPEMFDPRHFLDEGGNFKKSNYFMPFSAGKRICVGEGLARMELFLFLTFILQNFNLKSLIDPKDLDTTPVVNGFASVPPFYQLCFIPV

Chain of Mitogen-activated protein kinase 14 (Q16539 whole entry): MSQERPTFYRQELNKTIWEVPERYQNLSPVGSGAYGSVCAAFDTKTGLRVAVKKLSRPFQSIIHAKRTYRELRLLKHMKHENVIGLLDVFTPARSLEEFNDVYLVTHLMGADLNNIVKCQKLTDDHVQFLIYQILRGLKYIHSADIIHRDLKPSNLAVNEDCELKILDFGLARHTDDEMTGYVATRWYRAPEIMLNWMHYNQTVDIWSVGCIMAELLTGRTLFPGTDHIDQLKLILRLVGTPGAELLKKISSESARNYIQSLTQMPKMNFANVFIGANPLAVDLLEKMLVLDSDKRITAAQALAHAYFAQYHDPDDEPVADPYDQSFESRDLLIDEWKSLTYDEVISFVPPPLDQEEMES

IC50 [1]: 270 nM
SMILES: CCCNc1nc2c(s1)C(=O)N(c1cc(C(=O)NC)ccc1C)C2

IC50 [1]: 36 nM
IC50 [4]: 3310 nM
SMILES: Cc1cccc(Cl)c1NC(=O)c1cnc(NC2CCC2)s1

IC50 [1]: 4.2 nM
SMILES: Cc1ccc(C(=O)Nc2ccn[nH]2)cc1NC(=O)c1cnc(NC(C)C)s1
IC50 [2]: 7.9 nM

IC50 [1]: 160 nM
SMILES: CCCNc1nc2c(s1)C(=O)N(c1cc(C(=O)NCC)ccc1C)C2

IC50 [1]: 62 nM
SMILES: Cc1cccc(Cl)c1NC(=O)c1cnc(Nc2ccccc2)s1

IC50 [1]: 22 nM
SMILES: CNC(=O)c1ccc(C)c(NC(=O)c2cnc(NCCOC)s2)c1
IC50 [2]: > 250 nM

Stability [8]: 0 nmol/min/mg
AUC(0-t) at 24 h [9]: 25 µM·h
Activity [10]: > 40 µM
IC50 [11]: 600 nM
Vd [14]: 1.8 L/kg
bioavailability [15]: 75%
solubility [17]: 22 µg/mL (≈ 63.5 µM)
half-life [18]: 1.8 h
IC50 [4]: 22000 nM
fraction unbound [19]: 0.18
Cmax [20]: 8700 nM
IC50 [21]: 54 nM
Activity [22]: > 40 µM
Activity [23]: > 40 µM
concentration at 18 h [24]: 16 nM
concentration at 18 h [25]: 8.1 nM
concentration at 24 h [27]: 7.6 nM
Stability [29]: 0 nmol/min/mg
Activity [30]: > 40 µM
Stability [31]: 0 nmol/min/mg
Papp [32]: 8.3 ×10⁻⁶ cm/s
clearance [33]: 14.1 mL/min/kg
Activity [35]: > 40 µM
SMILES: CC[C@@H](C)Nc1ncc(C(=O)Nc2cc(C(=O)NC)ccc2C)s1
Activity [7]: Active
IC50 [2]: 2.9 nM
IC50 [12]: 99 nM
ED50 [13]: 2 mg/kg
inhibition in vivo at 5 mg/kg [16]: 46%
inhibition in vivo at 0.3 mg/kg [26]: 46%
Activity [28]: Active
inhibition at 30 µM [34]: 7%

IC50 [1]: 330 nM
SMILES: CCNC(=O)c1ccc(C)c(NC(=O)c2sc(NCC)nc2C)c1

IC50 [1]: 110 nM
SMILES: CNC(=O)c1ccc(C)c(N2Cc3nc(NC(C)C)sc3C2=O)c1

concentration [3]: 330 nM
IC50 [1]: 3.4 nM
IC50 [4]: > 50000 nM
SMILES: CCNC(=O)c1ccc(C)c(NC(=O)c2cnc(NC(C)C)s2)c1
IC50 [2]: 11 nM
inhibition in vivo at 5 mg/kg [6]: 68%

IC50 [1]: 4.1 nM
SMILES: CCCNc1ncc(C(=O)Nc2cc(C(N)=O)ccc2C)s1
IC50 [2]: 23 nM

Continued, compound first:

SMILES: CCNc1ncc(C(=O)Nc2c(C)cccc2Cl)s1
IC50 [1]: 140 nM

SMILES: CNC(=O)c1ccc(C)c(NC(=O)c2cnc(NC(C)C)s2)c1
IC50 [2]: 8.7 nM
concentration [3]: 400 nM
IC50 [1]: 3.5 nM
IC50 [4]: > 50000 nM
Activity [5]: inactive
inhibition in vivo at 5 mg/kg [6]: 62%

SMILES: Cc1ccc(C(=O)Nc2ccon2)cc1NC(=O)c1cnc(NC(C)C)s1
IC50 [2]: 1 nM

SMILES: CCNC(=O)c1ccc(C)c(N2Cc3nc(NC(C)C)sc3C2=O)c1
IC50 [2]: > 250 nM
IC50 [1]: 34 nM

SMILES: CCCNc1ncc(C(=O)Nc2c(C)cccc2Cl)s1
IC50 [2]: > 2000 nM
IC50 [1]: 28 nM

SMILES: Cc1cccc(Cl)c1NC(=O)c1cnc(NC2CC2)s1
IC50 [2]: 1500 nM
IC50 [1]: 39 nM
IC50 [4]: 140 nM

SMILES: Cc1cccc(Cl)c1NC(=O)c1cnc(NC(C)C)s1
IC50 [2]: 160 nM
IC50 [1]: 13 nM

SMILES: CCCNc1ncc(C(=O)Nc2cc(C(=O)NC)ccc2C)s1
IC50 [2]: 42 nM
IC50 [1]: 4.5 nM
IC50 [4]: 4800 nM

SMILES: CNC(=O)c1ccc(C)c(N2Cc3nc(NC4CCCC4)sc3C2=O)c1
IC50 [1]: 110 nM

SMILES: CC[C@H](C)Nc1ncc(C(=O)Nc2cc(C(=O)NC)ccc2C)s1
IC50 [2]: 4.1 nM
concentration [3]: 250 nM
IC50 [4]: > 50000 nM
inhibition in vivo at 5 mg/kg [6]: 69%

SMILES: CCCNc1nc(C)c(C(=O)Nc2cc(C(=O)NCC)ccc2C)s1
IC50 [1]: 130 nM

SMILES: CCCNc1ncc(C(=O)Nc2cc(C(=O)NCC)ccc2C)s1
IC50 [2]: 2.7 nM
IC50 [1]: 2 nM
IC50 [4]: 1900 nM
Activity [5]: inactive

SMILES: Cc1ccc(C(N)=O)cc1NC(=O)c1cnc(NC(C)C)s1
IC50 [2]: 35 nM
IC50 [1]: 3.2 nM
IC50 [4]: > 50000 nM

SMILES: Cc1ccc(C(=O)Nc2ccnn2C)cc1NC(=O)c1cnc(NC(C)C)s1
IC50 [2]: 6.4 nM
IC50 [1]: 5.4 nM
IC50 [4]: 5800 nM
